What all share (type): functional
One test relates to SK-MEL-2. The test can be described thus: Antiproliferative activity against human SK-MEL-2 cells after 48 hrs by sulforhodamine B assay. To be noted: SK-MEL-2, 48 h; for TGI: read-out: pTGI (converted). The essentials:
(§1)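 Cells grown in RPMI 1640 with 5% FBS and 2 mM L-glutamine, plated at 5000–40,000 cells/well and preincubated 24 h at 37 °C, 5% CO2. Five drug concentrations (10-fold or ½-log dilutions from DMSO stocks) applied for 48 h. TCA-fixed (final 10% adherent, 16% suspension), SRB-stained, A515 read. Growth versus time-zero and control wells gave GI50, TGI, LC50.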
(In general: Sulforhodamine B stains cellular protein and so reports cell mass.)

The subject of a further test is IGROV-1. Kind of test: Antiproliferative activity against human IGROV1 cells after 48 hrs by sulforhodamine B assay. To be noted: IGROV-1, 48 h; for TGI: read-out: pTGI (converted). The procedure, abridged: as §1
Another test concerns SR. Kind of test: Antiproliferative activity against human SR cells after 48 hrs by sulforhodamine B assay. The settings on record: for TGI: read-out: pTGI (converted). The essentials: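 Cells in RPMI 1640 with 5% FBS and 2 mM L-glutamine were seeded at 5000–40,000/well according to doubling time and preincubated 24 h at 37 °C in 5% CO2. Time-zero plates were TCA-fixed when drug was added. Five 10-fold or ½-log dilutions from DMSO stocks were added for 48 h. After SRB staining, A515 was read and GI50 derived from [(Ti−Tz)/(C−Tz)]×100 = 50.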

The subject of the next test is BT-549. The test can be described thus: Antiproliferative activity against human BT549 cells after 48 hrs by sulforhodamine B assay. To be noted: BT-549, 48 h. The essentials: as §1

For `CN1CCN(CCCn2c(=O)c3sc4ncccc4c3n3nnc(-c4ccccc4)c23)CC1`, in the test with SK-MEL-2, growth was halved (GI50) at 8.71 µM; the median lethal concentration (LC50) (in general, the concentration that kills 50% of the test population) was 31.6 µM; the TGI is 16.6 µM. In the test with IGROV-1, the GI50 (as a rule, the concentration at which growth is held to half of that of the control) was 5.89 µM; the 50% lethal concentration (LC50) was 32.4 µM; the TGI is 13.8 µM. Also, in the test on SR, halving of growth (GI50) required 1.1 µM, the LC50 (50% lethal concentration) was 12 µM and the TGI was 2.57 µM.
Take `O=C(CCCn1c(=O)c2sc3ncccc3c2n2nnc(-c3ccccc3)c12)NCCc1c[nH]cn1`: in the test on SK-MEL-2, growth was halved (GI50) at 17.8 µM, the LC50 was 85.1 µM and the TGI is 38.9 µM. Further, in the test with IGROV-1, it took 9.55 µM to inhibit growth by half (GI50), the LC50 is 75.9 µM and the TGI was 27.5 µM. Also, in the test with SR, the GI50 is 2.51 µM, the LC50 (50% lethal concentration) was more than 100 µM and the TGI was 6.17 µM.
For `O=C(CCCn1c(=O)c2sc3ccccc3c2n2nnc(-c3ccccc3)c12)NCCc1c[nH]cn1`, in the test on BT-549, the GI50 is 17.4 µM. Also, the CC50 in the test on BT-549 (read-out: pLC50 (the source's name) (converted)) was more than 100 µM. Besides, the TGI with BT-549 (read-out: pTGI (converted)) was 41.7 µM.

For the origin of these results see ChEMBL document CHEMBL2346608, “New annelated thieno[2,3-e][1,2,3]triazolo[1,5-a]pyrimidines, with potent anticancer activity, designed through VLAK protocol” (2013).
